Assay results: ChEMBL document CHEMBL5058577, “EUbOPEN Chemogenomics Library 2 (Multiplex)” (2022)

Tested on: U2OS
Experiment: Multiplex assay against U2OS
Format: toxicity, cell-based
Settings: human
Summary of the method: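 Live cells were stained at seeding with Hoechst33342, BioTracker Green Microtubule Cytoskeleton Dye, MitoTracker Red and Annexin V Alexa Fluor 680, then imaged on a CQ1 microscope at 37°C and 5% CO2 after compound addition. CellPathfinder machine-learning gating split cells into Hoechst high-intensity objects or normal cells. Normal cells were split into healthy, pyknosed or fragmented nuclei, and pyknosed cells into mitotic or apoptotic. Tubulin, mitochondrial-mass and membrane-permeability phenotypes are per cents of healthy-nucleus cells.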

[1] = 12 h, 1 µM, compound concentration 1 uM, replicate 1
[2] = 12 h, 1 µM, compound concentration 1 uM, replicate 2
[3] = 12 h, 10 µM, compound concentration 10 uM, replicate 1
[4] = 12 h, 10 µM, compound concentration 10 uM, replicate 2
[5] = 24 h, 1 µM, compound concentration 1 uM, replicate 1
[6] = 24 h, 1 µM, compound concentration 1 uM, replicate 2
[7] = 24 h, 10 µM, compound concentration 10 uM, replicate 1
[8] = 24 h, 10 µM, compound concentration 10 uM, replicate 2
[9] = 48 h, 1 µM, compound concentration 1 uM, replicate 1
[10] = 48 h, 1 µM, compound concentration 1 uM, replicate 2
[11] = 48 h, 10 µM, compound concentration 10 uM, replicate 1
[12] = 48 h, 10 µM, compound concentration 10 uM, replicate 2

COc1cc2nc(N3CCN(C(=O)COc4c(OC)cccc4C(C)C)CC3)nc(N)c2cc1OC.Cl.Cl
Population Apoptotic (%) [1]: 67% | Population Fragmented Nuclei (%) [1]: 21% | Population Healthy Nuclei (%) [1]: 66% | Population Hoechst High Intensity Objects (%) [1]: 3% | Population Membrane Permeable-Phenotype (%) [1]: 10% | Population Mitochondria Different-Phenotype (%) [1]: 5% | Population Mitotic Cells (%) [1]: 32% | Population Normal (%) [1]: 96% | Population Pyknosed Nuclei (%) [1]: 11% | Population Tubulin-Different-Phenotype (%) [1]: 6% | Total Cell Count [1]: 256 | Population Apoptotic (%) [2]: 33% | Population Fragmented Nuclei (%) [2]: 10% | Population Healthy Nuclei (%) [2]: 84% | Population Hoechst High Intensity Objects (%) [2]: 2% | Population Mitochondria Different-Phenotype (%) [2]: 6% | Population Mitotic Cells (%) [2]: 66% | Population Normal (%) [2]: 97% | Population Pyknosed Nuclei (%) [2]: 4% | Total Cell Count [2]: 136 | Population Apoptotic (%) [3]: 55% | Population Fragmented Nuclei (%) [3]: 30% | Population Healthy Nuclei (%) [3]: 43% | Population Hoechst High Intensity Objects (%) [3]: 3% | Population Membrane Permeable-Phenotype (%) [3]: 60% | Population Mitochondria Different-Phenotype (%) [3]: 55% | Population Mitotic Cells (%) [3]: 44% | Population Normal (%) [3]: 96% | Population Pyknosed Nuclei (%) [3]: 25% | Population Tubulin-Different-Phenotype (%) [3]: 75% | Total Cell Count [3]: 233 | Population Apoptotic (%) [4]: 66% | Population Fragmented Nuclei (%) [4]: 19% | Population Healthy Nuclei (%) [4]: 48% | Population Hoechst High Intensity Objects (%) [4]: 0% | Population Membrane Permeable-Phenotype (%) [4]: 54% | Population Mitochondria Different-Phenotype (%) [4]: 65% | Population Mitotic Cells (%) [4]: 33% | Population Normal (%) [4]: 99% | Population Pyknosed Nuclei (%) [4]: 32% | Population Tubulin-Different-Phenotype (%) [4]: 68% | Total Cell Count [4]: 151 | Population Apoptotic (%) [5]: 84% | Population Fragmented Nuclei (%) [5]: 21% | Population Healthy Nuclei (%) [5]: 67% | Population Hoechst High Intensity Objects (%) [5]: 3% | Population Membrane Permeable-Phenotype (%) [5]: 6% | Population Mitochondria Different-Phenotype (%) [5]: 8% | Population Mitotic Cells (%) [5]: 15% | Population Normal (%) [5]: 96% | Population Pyknosed Nuclei (%) [5]: 11% | Population Tubulin-Different-Phenotype (%) [5]: 4% | Total Cell Count [5]: 297 | Population Apoptotic (%) [6]: 80% | Population Fragmented Nuclei (%) [6]: 15% | Population Healthy Nuclei (%) [6]: 77% | Population Hoechst High Intensity Objects (%) [6]: 0% | Population Membrane Permeable-Phenotype (%) [6]: 10% | Population Mitochondria Different-Phenotype (%) [6]: 7% | Population Mitotic Cells (%) [6]: 20% | Population Normal (%) [6]: 99% | Population Pyknosed Nuclei (%) [6]: 6% | Population Tubulin-Different-Phenotype (%) [6]: 5% | Total Cell Count [6]: 154 | Population Apoptotic (%) [7]: 76% | Population Fragmented Nuclei (%) [7]: 30% | Population Healthy Nuclei (%) [7]: 36% | Population Hoechst High Intensity Objects (%) [7]: 9% | Population Membrane Permeable-Phenotype (%) [7]: 40% | Population Mitochondria Different-Phenotype (%) [7]: 49% | Population Mitotic Cells (%) [7]: 24% | Population Normal (%) [7]: 90% | Population Pyknosed Nuclei (%) [7]: 33% | Population Tubulin-Different-Phenotype (%) [7]: 50% | Total Cell Count [7]: 246 | Population Apoptotic (%) [8]: 87% | Population Fragmented Nuclei (%) [8]: 20% | Population Healthy Nuclei (%) [8]: 40% | Population Hoechst High Intensity Objects (%) [8]: 12% | Population Membrane Permeable-Phenotype (%) [8]: 49% | Population Mitochondria Different-Phenotype (%) [8]: 50% | Population Mitotic Cells (%) [8]: 12% | Population Normal (%) [8]: 87% | Population Pyknosed Nuclei (%) [8]: 39% | Population Tubulin-Different-Phenotype (%) [8]: 60% | Total Cell Count [8]: 185 | Population Apoptotic (%) [9]: 83% | Population Fragmented Nuclei (%) [9]: 20% | Population Healthy Nuclei (%) [9]: 70% | Population Hoechst High Intensity Objects (%) [9]: 2% | Population Membrane Permeable-Phenotype (%) [9]: 6% | Population Mitochondria Different-Phenotype (%) [9]: 6% | Population Mitotic Cells (%) [9]: 16% | Population Normal (%) [9]: 97% | Population Pyknosed Nuclei (%) [9]: 8% | Population Tubulin-Different-Phenotype (%) [9]: 4% | Total Cell Count [9]: 441 | Population Apoptotic (%) [10]: 75% | Population Fragmented Nuclei (%) [10]: 16% | Population Healthy Nuclei (%) [10]: 72% | Population Hoechst High Intensity Objects (%) [10]: 3% | Population Membrane Permeable-Phenotype (%) [10]: 7% | Population Mitotic Cells (%) [10]: 25% | Population Normal (%) [10]: 96% | Population Pyknosed Nuclei (%) [10]: 11% | Population Tubulin-Different-Phenotype (%) [10]: 6% | Total Cell Count [10]: 225 | Population Apoptotic (%) [11]: 88% | Population Fragmented Nuclei (%) [11]: 40% | Population Healthy Nuclei (%) [11]: 21% | Population Hoechst High Intensity Objects (%) [11]: 31% | Population Membrane Permeable-Phenotype (%) [11]: 13% | Population Mitochondria Different-Phenotype (%) [11]: 30% | Population Mitotic Cells (%) [11]: 11% | Population Normal (%) [11]: 68% | Population Pyknosed Nuclei (%) [11]: 38% | Population Tubulin-Different-Phenotype (%) [11]: 13% | Total Cell Count [11]: 296 | Population Apoptotic (%) [12]: 93% | Population Fragmented Nuclei (%) [12]: 24% | Population Healthy Nuclei (%) [12]: 23% | Population Hoechst High Intensity Objects (%) [12]: 32% | Population Membrane Permeable-Phenotype (%) [12]: 27% | Population Mitochondria Different-Phenotype (%) [12]: 10% | Population Mitotic Cells (%) [12]: 6% | Population Normal (%) [12]: 67% | Population Pyknosed Nuclei (%) [12]: 51% | Population Tubulin-Different-Phenotype (%) [12]: 24% | Total Cell Count [12]: 180
